ChEMBL document CHEMBL4311940, “Design, Synthesis, and Biological Evaluation of 4-Methyl Quinazoline Derivatives as Anticancer Agents Simultaneously Targeting Phosphoinositide 3-Kinases and Histone Deacetylases” (J Med Chem, 2019)

Columns and labels:
HCT-116 [1] = assay: Induction of apoptosis in human HCT116 cells assessed as live cells at 20 nM after 48 hrs by Annexin V-FITC/propidium iodide staining-based flow cytometric analysis (reference value: 89.6%); type: functional
[2] = Drug concentration in human HCT116 cells assessed per million cells at 25 uM after 1 hr by LC/MS/MS analysis; type: ADME, cell-based; conditions: hct-116, 1 h
Outline: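 HCT116 cells seeded overnight, exposed 1 h to 25 μM compound in 4 wells, washed three times with PBS; one well trypsinized for cell count, three scraped, sonicated, acetonitrile-extracted, LC/MS/MS; nmol per million cells = concentration × total volume / cell number.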

Histone deacetylase 11 = Histone deacetylase 11 (Homo sapiens, UniProt Q96DB2); assay: Inhibition of recombinant human full length HDAC11 expressed in baculovirus infected Sf9 insect cells using Ac-peptide as substrate preincubated for 15 mins followed by substrate addition and measured after 1 hr
Chain of Histone deacetylase 11 (Q96DB2 whole entry, canonical isoform): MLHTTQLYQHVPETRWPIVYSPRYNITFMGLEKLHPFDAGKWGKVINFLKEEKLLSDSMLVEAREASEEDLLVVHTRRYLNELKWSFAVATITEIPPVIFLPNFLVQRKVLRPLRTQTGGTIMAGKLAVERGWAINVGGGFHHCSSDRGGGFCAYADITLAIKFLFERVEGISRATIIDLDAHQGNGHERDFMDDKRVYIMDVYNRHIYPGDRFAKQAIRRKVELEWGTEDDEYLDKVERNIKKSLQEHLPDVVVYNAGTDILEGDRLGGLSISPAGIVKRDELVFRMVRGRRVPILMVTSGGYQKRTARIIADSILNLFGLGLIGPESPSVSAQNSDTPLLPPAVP
Outline: (§1)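 Recombinant HDAC isoforms mixed with serially diluted compound in assay buffer for 15 min at room temperature. Ac-peptide substrate then added and incubated 1 h at room temperature. Signal read on a plate reader; IC50 by curve fitting.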

[3] = Mutagenicity in Salmonella typhimurium TA102 at 5 to 500 ug/plate in presence of s9 mix by Ames test; type: toxicity, subcellular; conditions: salmonella enterica subsp. enterica serovar typhimurium
Outline: (§2)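 Plate incorporation method at 5, 50 and 500 μg/plate, with and without S9 activation. At least three plates per dose, incubated 72 h at 37 °C, revertants counted. Mean revertants compared with vehicle and positive controls.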

[4] = target: Phosphatidylinositol 4,5-bisphosphate 3-kinase catalytic subunit gamma isoform (Homo sapiens, UniProt P48736); assay: Inhibition of recombinant human His-tagged PIK3CG expressed in baculovirus expression system using PIP2 as substrate incubated for 1 hr by ADP-glo assay
Chain of Phosphatidylinositol 4,5-bisphosphate 3-kinase catalytic subunit gamma isoform (P48736 whole entry, canonical isoform): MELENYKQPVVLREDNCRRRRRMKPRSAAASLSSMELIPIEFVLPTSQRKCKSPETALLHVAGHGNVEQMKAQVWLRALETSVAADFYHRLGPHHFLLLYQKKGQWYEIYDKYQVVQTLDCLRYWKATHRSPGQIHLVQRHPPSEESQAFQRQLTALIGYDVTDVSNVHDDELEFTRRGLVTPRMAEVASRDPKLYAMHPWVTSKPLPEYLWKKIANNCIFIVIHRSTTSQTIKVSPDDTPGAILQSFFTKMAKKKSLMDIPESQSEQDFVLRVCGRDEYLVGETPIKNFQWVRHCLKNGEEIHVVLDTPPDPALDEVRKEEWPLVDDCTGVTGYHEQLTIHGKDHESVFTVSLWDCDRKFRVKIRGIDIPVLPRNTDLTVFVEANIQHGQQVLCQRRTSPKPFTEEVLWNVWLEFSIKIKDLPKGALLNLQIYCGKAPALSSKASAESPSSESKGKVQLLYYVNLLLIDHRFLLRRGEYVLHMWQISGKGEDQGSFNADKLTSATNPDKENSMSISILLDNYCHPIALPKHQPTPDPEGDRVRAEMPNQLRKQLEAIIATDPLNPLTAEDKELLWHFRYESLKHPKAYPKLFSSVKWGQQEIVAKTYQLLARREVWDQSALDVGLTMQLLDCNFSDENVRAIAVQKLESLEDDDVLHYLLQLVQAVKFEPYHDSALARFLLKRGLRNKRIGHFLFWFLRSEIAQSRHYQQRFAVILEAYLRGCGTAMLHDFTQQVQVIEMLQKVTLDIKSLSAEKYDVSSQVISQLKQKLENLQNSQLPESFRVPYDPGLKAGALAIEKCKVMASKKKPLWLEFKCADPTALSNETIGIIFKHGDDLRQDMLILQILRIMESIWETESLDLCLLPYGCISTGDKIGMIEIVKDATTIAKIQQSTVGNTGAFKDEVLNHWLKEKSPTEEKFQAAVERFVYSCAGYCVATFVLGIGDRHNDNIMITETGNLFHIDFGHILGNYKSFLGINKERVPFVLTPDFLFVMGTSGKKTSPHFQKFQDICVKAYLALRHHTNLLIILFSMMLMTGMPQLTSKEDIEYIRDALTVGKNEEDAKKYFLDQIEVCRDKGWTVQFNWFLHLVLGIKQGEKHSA
Outline: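 Recombinant PI3Kβ, -γ or -δ, serially diluted compound, PIP2 substrate and ATP combined in kinase buffer. Incubated 1 h at room temperature in the dark, then stopped with ADP-Glo reagent. Luminescence read after kinase detection reagent; IC50 by curve fitting.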

K562 = assay: Antiproliferative activity against human K562 cells after 96 hrs by MTT assay; type: functional, cell-based; conditions: K562, 96 h
HCT-116 [5] = assay: Induction of apoptosis in human HCT116 cells after 48 hrs by Annexin V-FITC/propidium iodide staining-based flow cytometric analysis; type: functional, cell-based
[6] = Mutagenicity in Salmonella typhimurium TA97 at 5 to 500 ug/plate in presence of s9 mix by Ames test; type: toxicity, subcellular; conditions: salmonella enterica subsp. enterica serovar typhimurium; outline: as §2
[7] = Tmax in ICR mouse at 3 mg/kg, iv measured after 0.033 to 24 hrs by LC/MS/MS analysis; type: ADME, organism-based; conditions: in vivo
Outline: (§3)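 Male-unspecified ICR mice, 3 per group iv (3 mg/kg in 10% DMSO/saline) and 5 per group po (30 mg/kg in 0.5% cmc/0.3% Tween 80). Blood sampled 0.033 (iv) or 0.083 (po) to 24 h. Plasma extracted with acetonitrile, analysed by LC/MS/MS; noncompartmental analysis.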

[8] = Mutagenicity in Salmonella typhimurium TA100 at 5 to 500 ug/plate in absence of s9 mix by Ames test; type: toxicity; conditions: salmonella enterica subsp. enterica serovar typhimurium; outline: as §2
[9] = target: Voltage-gated inwardly rectifying potassium channel KCNH2 (Homo sapiens, UniProt Q12809); assay: Inhibition of human ERG stably expressed in CHO cells by whole cell patch clamp method; type: cell-based
Chain of Voltage-gated inwardly rectifying potassium channel KCNH2 (Q12809 whole entry): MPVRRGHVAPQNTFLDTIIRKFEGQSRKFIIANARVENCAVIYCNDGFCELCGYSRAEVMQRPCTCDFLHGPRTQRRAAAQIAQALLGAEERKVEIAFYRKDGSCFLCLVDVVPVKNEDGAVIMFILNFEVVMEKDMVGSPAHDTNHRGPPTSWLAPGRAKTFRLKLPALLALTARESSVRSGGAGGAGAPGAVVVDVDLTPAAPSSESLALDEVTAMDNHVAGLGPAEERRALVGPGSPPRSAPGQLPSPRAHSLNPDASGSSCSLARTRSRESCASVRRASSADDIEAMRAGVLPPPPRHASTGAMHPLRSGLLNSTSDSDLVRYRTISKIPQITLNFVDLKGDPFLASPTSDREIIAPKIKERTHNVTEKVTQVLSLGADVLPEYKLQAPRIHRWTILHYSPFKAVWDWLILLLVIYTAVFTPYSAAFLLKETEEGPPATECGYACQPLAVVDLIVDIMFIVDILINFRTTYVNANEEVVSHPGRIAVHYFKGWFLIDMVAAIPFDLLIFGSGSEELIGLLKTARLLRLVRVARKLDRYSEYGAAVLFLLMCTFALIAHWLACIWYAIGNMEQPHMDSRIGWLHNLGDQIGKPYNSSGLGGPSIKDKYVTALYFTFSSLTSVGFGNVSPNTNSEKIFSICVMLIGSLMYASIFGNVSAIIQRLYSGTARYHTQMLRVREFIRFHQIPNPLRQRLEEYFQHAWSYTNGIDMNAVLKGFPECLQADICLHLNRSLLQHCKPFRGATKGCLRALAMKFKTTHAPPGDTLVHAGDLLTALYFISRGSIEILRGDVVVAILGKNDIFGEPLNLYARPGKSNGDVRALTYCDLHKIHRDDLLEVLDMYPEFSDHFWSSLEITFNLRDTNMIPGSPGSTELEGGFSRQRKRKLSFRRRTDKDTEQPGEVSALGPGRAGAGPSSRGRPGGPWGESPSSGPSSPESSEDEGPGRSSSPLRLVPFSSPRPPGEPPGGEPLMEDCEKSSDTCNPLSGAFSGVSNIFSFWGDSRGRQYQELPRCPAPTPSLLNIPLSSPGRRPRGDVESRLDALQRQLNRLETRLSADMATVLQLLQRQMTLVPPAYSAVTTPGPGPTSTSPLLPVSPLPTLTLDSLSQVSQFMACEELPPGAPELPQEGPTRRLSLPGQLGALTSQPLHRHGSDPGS
Outline: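 CHO cells stably expressing hERG, grown in F-12 (Ham)/GlutaMAX with 10% FBS, penicillin G, blasticidin S and hygromycin B. Expression induced with 1 μg/mL doxycycline, cells cultured 24 h, then recorded by whole-cell patch clamp.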

HCT-116 [10] = assay: Induction of apoptosis in human HCT116 cells assessed as live cells at 100 nM after 48 hrs by Annexin V-FITC/propidium iodide staining-based flow cytometric analysis (reference value: 89.6%); type: functional
[11] = AUC (0 to infinity) in ICR mouse at 30 mg/kg, po measured after 0.083 to 24 hrs by LC/MS/MS analysis; type: ADME, organism-based; parameters: dose 30 mg/kg, time infinity, route oral; conditions: in vivo
Outline: (§4)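 ICR mice; iv 3 mg/kg in 10% DMSO/saline (3 mice/group), blood at 0.033, 0.083, 0.25, 0.5, 1, 2, 4, 8, 12, 24 h; po 30 mg/kg as 0.5% cmc/0.3% Tween 80 suspension (5 mice/group), blood at 0.083–24 h. Plasma extracted with acetonitrile, LC/MS/MS; parameters by noncompartmental analysis.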

HCT-116 [12] = assay: Induction of apoptosis in human HCT116 cells assessed as necrotic cells at 20 nM after 48 hrs by Annexin V-FITC/propidium iodide staining-based flow cytometric analysis (reference value: 5.23%); type: functional
[13] = Tmax in ICR mouse at 30 mg/kg, po measured after 0.083 to 24 hrs by LC/MS/MS analysis; type: ADME, organism-based; conditions: in vivo; outline: as §3
NCI-H460 = assay: Antiproliferative activity against human NCI-H460 cells after 96 hrs by MTT assay; type: functional, cell-based; conditions: NCI-H460, 96 h
HCT-116 [14] = assay: Induction of apoptosis in human HCT116 cells assessed as early apoptotic cells at 20 nM after 48 hrs by Annexin V-FITC/propidium iodide staining-based flow cytometric analysis (reference value: 1.33%); type: functional
[15] = target: Serine/threonine-protein kinase mTOR (Homo sapiens, UniProt P42345); assay: Inhibition of recombinant human N-terminal FLAG-tagged mTOR (1362 to end amino acids) using ULight-4E-BP1 as substrate incubated for 1 hr by LANCE Ultra assay
Outline: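 mTOR protein, compound, ULight-4E-BP1 (Thr37/46) peptide and ATP in kinase buffer, 30 min at room temperature. LANCE detection buffer with EDTA and Eu-anti-phospho-4E-BP1 (Thr37/46) antibody added, then 1 h equilibration at room temperature. TR-FRET read; IC50 by curve fitting.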

[16] = Cmax in ICR mouse at 30 mg/kg, po measured after 0.083 to 24 hrs by LC/MS/MS analysis; type: ADME, organism-based; parameters: dose 30 mg/kg, route oral; conditions: in vivo; outline: as §4
NCI-H1299 = assay: Antiproliferative activity against human NCI-H1299 cells after 96 hrs by MTT assay; type: functional, cell-based; conditions: NCI-H1299, 96 h
U-87 MG = assay: Antiproliferative activity against human U87 cells after 96 hrs by MTT assay; type: functional, cell-based, U-87MG ATCC
HCT-116 [17] = assay: Induction of apoptosis in human HCT116 cells assessed as late apoptotic cells at 500 nM after 48 hrs by Annexin V-FITC/propidium iodide staining-based flow cytometric analysis (reference value: 3.87%); type: functional
HCT-8 = assay: Antiproliferative activity against human HCT8 cells after 96 hrs by MTT assay; type: functional, cell-based; conditions: HCT-8, 96 h
HCT-116 [18] = assay: Induction of apoptosis in human HCT116 cells assessed as live cells at 500 nM after 48 hrs by Annexin V-FITC/propidium iodide staining-based flow cytometric analysis (reference value: 89.6%); type: functional
Histone deacetylase 2 = Histone deacetylase 2 (Homo sapiens, UniProt Q92769); assay: Inhibition of recombinant human full length HDAC2 expressed in baculovirus infected Sf9 insect cells using Ac-peptide as substrate preincubated for 15 mins followed by substrate addition and measured after 1 hr; outline: as §1
Chain of Histone deacetylase 2 (Q92769 whole entry): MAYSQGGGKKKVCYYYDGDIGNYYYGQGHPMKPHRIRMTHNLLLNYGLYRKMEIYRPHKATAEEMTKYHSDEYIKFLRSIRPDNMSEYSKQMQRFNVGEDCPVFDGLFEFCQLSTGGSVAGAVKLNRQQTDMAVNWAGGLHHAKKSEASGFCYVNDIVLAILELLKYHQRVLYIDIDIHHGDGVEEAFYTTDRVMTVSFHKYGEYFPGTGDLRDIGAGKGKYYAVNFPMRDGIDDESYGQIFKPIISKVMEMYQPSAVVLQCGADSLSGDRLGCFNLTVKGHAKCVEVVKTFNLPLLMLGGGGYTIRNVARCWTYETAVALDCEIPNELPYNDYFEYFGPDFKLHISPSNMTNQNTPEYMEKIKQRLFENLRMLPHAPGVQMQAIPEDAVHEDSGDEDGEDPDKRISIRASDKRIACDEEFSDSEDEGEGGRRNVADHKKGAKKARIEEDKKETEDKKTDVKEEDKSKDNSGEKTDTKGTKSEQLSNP

HCT-116 [19] = assay: Induction of apoptosis in human HCT116 cells assessed as early apoptotic cells at 500 nM after 48 hrs by Annexin V-FITC/propidium iodide staining-based flow cytometric analysis (reference value: 1.33%); type: functional

Row | Structure (SMILES) | Activity (HCT-116 [1]) [%] | Drug metabolism [2] | IC50 (Histone deacetylase 11) [nM] | Activity [3] | IC50 [4] [nM] | IC50 (K562) [µM] | Activity (HCT-116 [5]) | Activity [6] | Tmax [7] [min] | Activity [8] | IC50 [9] [µM] | Activity (HCT-116 [10]) [%] | Activity (HCT-116 [12]) [%] | Tmax [13] [h] | IC50 (NCI-H460) [nM] | Activity (HCT-116 [14]) [%] | IC50 [15] [µM] | Cmax [16] [ng/mL] | IC50 (NCI-H1299) [nM] | IC50 (U-87 MG) [nM] | other results
1 | COc1ncc(-c2cc(OCCCCCCC(=O)NO)c3ncnc(C)c3c2)cc1F | 88.6 | Metabolite_Detected | > 1000 | Non-Toxic | 67 | 6.8 | Dose-dependent effect | Non-Toxic | 1.8 | Non-Toxic | > 30 | 80.8 | 4.1 | 0.3 | 3000 | 1.83 | 2.86 | 143 | 1000 | 3200 | AUC(0-inf) ([11]; ICR): 274 ng·h/mL; Activity (HCT-116 [17]): 10.3%; IC50 (HCT-8): 320 nM; Activity (HCT-116 [18]): 67.9%; IC50 (Histone deacetylase 2): 3 nM; Activity (HCT-116 [19]): 18.2%
2 | COc1ccc(-c2cc(OCCN(C)c3ncc(C(=O)NO)cn3)c3ncnc(C)c3c2)cn1 | 83.6 | Metabolite_Detected | > 1000 | Non-Toxic | 467 | 1.2 | Dose-dependent effect | Non-Toxic | 1.8 | Non-Toxic | > 30 | 70.2 | 5.97 | 1.8 | 2700 | 4.53 | 6.26 | 9.39 | 180 | 340 | AUC [11]: 51.4 ng·h/mL; Activity (HCT-116 [17]): 24.4%; IC50 (HCT-8): 59 nM; Activity (HCT-116 [18]): 43.8%; IC50 (Histone deacetylase 2): 3.4 nM; Activity (HCT-116 [19]): 29.1%
